In EPA's CvTdb concentration-time database:

Key:
[1] = test system: Rat; test: concentration in plasma after dosing; settings: 2 h; dosed: Pyridine; 25 mg/kg; oral; Female; Harlan Sprague-Dawley
[2] = test system: Rat; test: concentration in plasma after dosing; settings: 50 min; dosed: Pyridine; 10 mg/kg; iv; Male; F344
[3] = test system: Rat; test: concentration in plasma after dosing; settings: dosed: Pyridine, 5 mg/kg, oral, Male, F344
[4] = test system: Mouse; test: concentration in plasma after dosing; settings: 0.25 h; dosed: 2-Hydroxy-4-methoxybenzophenone; 50 mg/kg; iv; Male; B6C3F1
[5] = test system: Rat; test: concentration in plasma after dosing; settings: 5 min; dosed: alpha-Thujone; 50 mg/kg; oral; Female; Harlan Sprague Dawley
[6] = test system: Rat; test: concentration in brain after dosing; settings: 2 min; dosed: alpha-Thujone; 50 mg/kg; oral; Female; Harlan Sprague Dawley
[7] = test system: Rat; test: concentration in brain after dosing; settings: 5 min; dosed: alpha-Thujone; 25 mg/kg; oral; Male; Harlan Sprague Dawley
[8] = test system: Rat; test: concentration in plasma after dosing; settings: 1.5 h; dosed: alpha-Thujone; 25 mg/kg; oral; Male; Harlan Sprague Dawley
[9] = test system: Rat; test: concentration in brain after dosing; settings: 6 h; dosed: alpha-Thujone; 25 mg/kg; oral; Male; Harlan Sprague Dawley
[10] = test system: Rat; test: concentration in plasma after dosing; settings: 10 min; dosed: alpha-Thujone; 25 mg/kg; oral; Male; Harlan Sprague Dawley
[11] = test system: Rat; test: concentration in brain after dosing; settings: 10 min; dosed: alpha-Thujone; 50 mg/kg; oral; Female; Harlan Sprague Dawley
[12] = test system: Rat; test: concentration in brain after dosing; settings: 0.5 h; dosed: alpha-Thujone; 25 mg/kg; oral; Male; Harlan Sprague Dawley
[13] = test system: Rat; test: concentration in brain after dosing; settings: 6 h; dosed: alpha-Thujone; 25 mg/kg; oral; Male; Harlan Sprague Dawley; remark: listed apart in the source
[14] = test system: Rat; test: concentration in plasma after dosing; settings: 6 h; dosed: alpha-Thujone; 50 mg/kg; oral; Female; Harlan Sprague Dawley
[15] = test system: Rat; test: concentration in brain after dosing; settings: 0.5 h; dosed: alpha-Thujone; 50 mg/kg; oral; Male; Harlan Sprague Dawley
[16] = test system: Rat; test: concentration in brain after dosing; settings: 12 h; dosed: Perfluorohexane-1-sulphonic acid – potassium salt; 16 mg/kg; oral; Female; Harlan Sprague Dawley
[17] = test system: Rat; test: concentration in brain after dosing; settings: 12 h; dosed: Perfluorohexane-1-sulphonic acid – potassium salt; 16 mg/kg; oral; Female; F344
[18] = test system: Rat; test: concentration in liver after dosing; settings: 192 h; dosed: Perfluorohexane-1-sulphonic acid – potassium salt; 16 mg/kg; oral; Female; F344
[19] = test system: Rat; test: concentration in kidney after dosing; settings: 192 h; dosed: Perfluorohexane-1-sulphonic acid – potassium salt; 16 mg/kg; oral; Female; Harlan Sprague Dawley
[20] = test system: Rat; test: concentration in liver after dosing; settings: 1200 h; dosed: Perfluorohexane-1-sulphonic acid – potassium salt; 16 mg/kg; oral; Male; Harlan Sprague Dawley
[21] = test system: Rat; test: concentration in brain after dosing; settings: 192 h; dosed: Perfluorohexane-1-sulphonic acid – potassium salt; 16 mg/kg; oral; Female; F344
[22] = test system: Rat; test: concentration in plasma after dosing; settings: dosed: Perfluorohexane-1-sulphonic acid – potassium salt, 4 mg/kg, oral, Male, F344
[23] = test system: Mouse; test: concentration in plasma after dosing; settings: dosed: 2,4-Dichlorophenoxyacetic acid, 5.2 mg/kg, oral, Male, B6C3F1
[24] = test system: Mouse; test: concentration in plasma after dosing; settings: dosed: 2,4-Dichlorophenoxyacetic acid, 5.2 mg/kg, oral, Male, B6C3F1; remark: listed apart in the source
[25] = test system: human; test: concentration in blood after dosing; settings: dosed: trichloroethylene, 100 ppm, inhalation, duration: 6 hr, male
Summary of the method: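 Concentration-versus-time or amount-versus-time points were compiled from published in vivo toxicokinetic studies and from two structured collections. The studies were found by PubMed searching, classifier screening and manual review. Points were mostly digitised from plot screenshots with WebPlotDigitizer, otherwise copied from tables, and kept in the reported units. Dose, route, subject details and medium were curated by hand from each paper, and sampling and analytical methods follow each source and were often unreported.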

[26] = test system: Rat; test: concentration in plasma after dosing; settings: dosed: Methyleugenol, 37 mg/kg, oral, Male, F344/N
[27] = test system: Rat; test: concentration in plasma after dosing; settings: 2 min; dosed: Methyleugenol; 37 mg/kg; oral; Female; F344/N
[28] = test system: Rat; test: concentration in plasma after dosing; settings: dosed: Methyleugenol, 37 mg/kg, oral, Male, F344/N; remark: listed apart in the source
[29] = test system: Rat; test: concentration in plasma after dosing; settings: 9 h; dosed: Primidone; 30 mg/kg; oral; Female; F344
[30] = test system: Rat; test: concentration in plasma after dosing; settings: 9 h; dosed: Primidone; 80 mg/kg; oral; Male; F344
[31] = test system: Rat; test: concentration in plasma after dosing; settings: 6 h; dosed: Primidone; 130 mg/kg; oral; Female; F344
[32] = test system: Rat; test: concentration in plasma after dosing; settings: 6 h; dosed: Primidone; 80 mg/kg; oral; Male; F344
[33] = test system: Rat; test: concentration in plasma after dosing; settings: 0.5 h; dosed: Primidone; 80 mg/kg; oral; Female; F344

c1ccncc1 [Pyridine]
Settings | concentration in plasma [ng/mL]
[1] | 17100
[2] | 2310

[3]
Settings | concentration in plasma [ng/mL]
4 h | 2550
5 min | 2490

O=C(c1ccccc1)c1ccc(O)cc1O [2,4-Dihydroxybenzophenone]
Settings | concentration in plasma [ng/mL]
[4] | 1940

CC(C)[C@]12CC(=O)[C@H](C)[C@H]1C2 [alpha-Thujone]
Settings | concentration in brain [ng/g] | concentration in plasma [ng/mL]
[5] | – | 2120
[6] | 13.2 | –
[7] | 754 | –
[8] | – | 186
[9] | 28.2 | –
[10] | – | 464
[11] | 1800 | –
[12] | 285 | –
[13] | 435 | –
[14] | – | 162
[15] | 5490 | –

O=S(=O)([O-])C(F)(F)C(F)(F)C(F)(F)C(F)(F)C(F)(F)C(F)(F)F.[K+] [Perfluorohexane-1-sulphonic acid – potassium salt]
Settings | concentration in brain [ng/g] | concentration in kidney [ng/g] | concentration in liver [ng/g]
[16] | 1140 | – | –
[17] | 1770 | – | –
[18] | – | – | 38200
[19] | – | 1560 | –
[20] | – | – | 10900
[21] | 834 | – | –

[22]
Settings | concentration in plasma [ng/mL]
0.25 h | 5490
12 h | 31800
528 h | 8940

O=C(O)COc1ccc(Cl)cc1Cl [2,4-Dichlorophenoxyacetic acid]
concentration in plasma [ng/mL]
Settings | 0.25 h | 0.5 h | 2 h | 3 h | 4 h | 5 min | 6 h | 10 h
[23] | 12300 | 19700 | 9630 | 13400 | 13300 | 6510 | 4310 | –
[24] | 12900 | 21100 | 18600 | 8140 | 8940 | 18900 | 2910 | 212

OCC(Cl)(Cl)Cl [trichloroethanol]
[25]
Settings | concentration in blood [ng/mL]
0 h | 4780
18 h | 1170
24 h | 3430
42 h | 2780
48 h | 6470
66 h | 5220
72 h | 10800
90 h | 7860

C=CCc1ccc(OC)c(OC)c1 [Methyleugenol]
concentration in plasma [ng/mL]
Settings | 0.5 h | 1 h | 4 h | 5 h
[26] | – | 59.2 | – | 18.6
[28] | 44.9 | – | 12.7 | –

Settings | concentration in plasma [ng/mL]
[27] | 308

CCC1(c2ccccc2)C(=O)NCNC1=O [Primidone]
Settings | concentration in plasma [ng/mL]
[29] | 6000
[30] | 3000
[31] | 58400
[32] | 13000
[33] | 40300
